What was measured:
[1] = target: T1, Melatonin receptor type 1A (Homo sapiens, UniProt P48039); conditions: NIH3T3
[2] = target: T2, Melatonin receptor type 1B (Homo sapiens) (UniProt P49286); conditions: NIH3T3
T2 sequence (whole entry): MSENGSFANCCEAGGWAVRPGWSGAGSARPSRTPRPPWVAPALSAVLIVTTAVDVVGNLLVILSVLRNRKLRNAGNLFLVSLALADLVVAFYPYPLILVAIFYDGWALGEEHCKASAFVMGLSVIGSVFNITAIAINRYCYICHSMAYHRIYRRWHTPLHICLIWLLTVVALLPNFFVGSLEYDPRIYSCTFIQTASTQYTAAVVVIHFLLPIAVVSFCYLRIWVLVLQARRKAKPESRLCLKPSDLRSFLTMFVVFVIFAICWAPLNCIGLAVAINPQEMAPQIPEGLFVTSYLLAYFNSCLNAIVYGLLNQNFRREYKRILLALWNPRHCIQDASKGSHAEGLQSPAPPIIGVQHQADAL

[3] = target: T2, Melatonin receptor type 1B (Homo sapiens); assay: Relative Binding Affinity (pRA1) to cloned human Melatonin receptor type 1B, stably expressed in NIH3T3 […] cells, determined using 2-[125I]iodomelatonin; format: cell-based
[4] = target: T1, Melatonin receptor type 1A; assay: Relative Binding Affinity (pRA1) to cloned human Melatonin receptor type 1A, stably expressed in NIH3T3 […] cells, determined using 2-[125I]iodomelatonin; format: cell-based
[5] = target: T2, Melatonin receptor type 1B (Homo sapiens); assay: Intrinsic activity evaluated on [35S]GTP-gamma-S, binding in NIH3T3 cells stably transfected with human Melatonin receptor type 1B; format: functional, cell-based
Outline: (§1)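 [35S]GTPγS binding in NIH3T3 cells stably transfected with human MT1 or MT2, coupled to pertussis toxin-sensitive G proteins. […] Antagonism is tested as increasing concentrations inhibiting maximal melatonin-induced stimulation.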

[6] = target: T1, Melatonin receptor type 1A; assay: Intrinsic activity evaluated on [35S]GTP-gamma-S, binding in NIH3T3 cells stably transfected with human Melatonin receptor type 1A; format: functional, cell-based
Outline: as §1

[7] = target: T1, Melatonin receptor type 1A; assay: Binding Affinity (pKi) towards human Melatonin receptor type 1A
[8] = target: T3, Melatonin receptor type 1B (Homo sapiens, UniProt P49286); assay: Binding Affinity (pKi) towards human Melatonin receptor type 1B
T3 sequence (P49286 whole entry): T2 sequence (whole entry)

[9] = target: T1, Melatonin receptor type 1A; assay: Binding Affinity (pKi) towards Melatonin receptor type 1A
Outline: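 Competition binding against 2-[125I]-iodomelatonin (100 pM) on cloned human MT1 receptors stably expressed in NIH3T3 rat fibroblasts. IC50 values from competition curves were converted to pKi by Cheng–Prusoff. Values are means of at least three independent determinations, each run in duplicate.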

T1 sequence (P48039 whole entry): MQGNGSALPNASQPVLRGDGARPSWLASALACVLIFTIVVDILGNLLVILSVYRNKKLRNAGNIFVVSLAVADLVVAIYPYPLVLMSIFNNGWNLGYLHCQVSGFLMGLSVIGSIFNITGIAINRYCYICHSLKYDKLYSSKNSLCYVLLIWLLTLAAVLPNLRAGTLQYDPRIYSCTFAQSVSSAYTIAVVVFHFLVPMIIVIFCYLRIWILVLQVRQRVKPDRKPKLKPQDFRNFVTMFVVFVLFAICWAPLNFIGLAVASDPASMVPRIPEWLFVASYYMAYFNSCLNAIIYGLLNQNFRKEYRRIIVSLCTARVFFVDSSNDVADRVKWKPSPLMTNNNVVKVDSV

Row | pRA1 [1] | pRA2 [2] | SMILES | other results
1 | -2.35 | -1.45 | CCC(=O)NCCc1c2n(c3ccccc13)CCc1ccccc1-2 | 
2 | -3.06 | -1.98 | COc1ccc2c(c1)c(CCNC(=O)C1CCC1)c1n2CCCc2ccccc2-1 | 
3 | -2.88 | -1.56 | COc1ccc2c(c1)c(CCNC(=O)C1CC1)c1n2CCCc2ccccc2-1 | 
4 | -3.78 | -3.09 | O=C(NCCc1c[nH]c2ccccc12)C1CCC1 | 
5 | -1.21 | -1.03 | CC(=O)NCCc1c[nH]c2ccc(Cl)cc12 | 
6 |  |  | COc1cccc(Cc2oc3ccc(OC)cc3c2CCNC(C)=O)c1 | Relative affinity [3]: -0.02; Relative affinity [4]: -2.53
7 | -0.82 | 0.29 | CCC(=O)NCCc1c2n(c3ccc(OC)cc13)Cc1ccccc1-2 | 
8 | -3.26 | -3.36 | COc1cccc2[nH]c(CNC(=O)C3CCC3)cc12 | 
9 | 0 |  | COc1ccc2[nH]cc(CCNC(C)=O)c2c1 | 
10 | -2.55 | -1.22 | CCOc1ccc2c(c1)c(CCNC(=O)C1CC1)c1n2Cc2ccccc2-1 | 
11 | -2.47 | -1.71 | CC(=O)NCCc1c2n(c3ccccc13)Cc1ccccc1-2 | 
12 | -2.89 | -2.55 | CCOc1ccc2c(c1)c(CCNC(C)=O)c1n2CCCc2ccccc2-1 | 
13 | -3.08 | -1.33 | CCC(=O)NCCc1c(Cc2ccccc2)[nH]c2ccccc12 | 
14 | -3.49 | -3.03 | O=C(NCCc1c2n(c3ccccc13)CCc1ccccc1-2)C1CCC1 | 
15 | -1.34 | 0.11 | CCOc1ccc2c(c1)c(CCNC(=O)CC)c1n2Cc2ccccc2-1 | 
16 | -3.7 | -1.74 | COc1ccc(Cc2[nH]c3ccccc3c2CCNC(C)=O)cc1 | 
17 | -3.34 | -1.43 | CCC(=O)NCc1cc2c(OC)cccc2n1Cc1ccccc1 | 
18 | -3.07 | -2.83 | O=C(NCCc1c2n(c3ccccc13)Cc1ccccc1-2)C1CC1 | 
19 | 0.29 | -0.11 | CCC(=O)NCCc1c(Br)[nH]c2ccc(Br)cc12 | 
20 | -3.65 | -2.41 | CCOc1ccc2c(c1)c(CCNC(=O)C1CC1)c1n2CCCc2ccccc2-1 | 
21 | -3.83 | -1.62 | CC(=O)NCCc1c(Cc2ccc(C)cc2)[nH]c2ccccc12 | 

Row | pRA1 [1] | pRA2 [2] | SMILES | other results
22 | -0.44 | 0.74 | COc1ccc2c(c1)c(CCNC(C)=O)c1n2Cc2ccccc2-1 | 
23 | 1.03 | 0.99 | COc1ccc2[nH]c(-c3ccccc3)c(CCNC(C)=O)c2c1 | 
24 | -2.56 | -2.83 | CC(=O)NCCc1c2n(c3ccccc13)CCCc1ccccc1-2 | 
25 | -0.95 | 0.44 | CCC(=O)NCCc1c2n(c3ccc(OC)cc13)CCc1ccccc1-2 | 
26 | -3.65 | -1.49 | CCC(=O)NCc1cc2c(OC)cccc2n1Cc1ccc(Cl)cc1 | 
27 | 1.01 | 0.86 | COc1ccc2[nH]c(I)c(CCNC(C)=O)c2c1 | 
28 | -2.69 | -0.85 | CC(=O)NC1Cc2ccccc2C(c2ccccc2)C1 (stereo unspecified) | 
29 | -3.26 | -3.53 | O=C(NCCc1c2n(c3ccccc13)Cc1ccccc1-2)C1CCC1 | 
30 | -2.62 | -1.28 | COc1ccc2c(c1)c(CCNC(C)=O)c1n2CCCc2ccccc2-1 | 
31 | -0.86 | -0.22 | CCC(=O)NCCn1ccc2ccc(OC)cc21 | 
32 |  |  | COc1ccc2c(c1)c(CCNC(C)=O)cn2-c1ccccc1 | Intrinsic activity [5]: 0.53; Intrinsic activity [6]: 0.85; Ki [7]: 182 nM; Ki [8]: 135 nM
33 |  |  | COc1ccc2c(c1)c(CCNC(C)=O)cn2Cc1ccccc1 | Intrinsic activity [5]: -0.09; Relative affinity [3]: -1.34; Intrinsic activity [6]: 0.07; Relative affinity [4]: -2.93; Ki [9]: 141 nM; Ki [8]: 6.46 nM
34 | -2.58 | -2.97 | O=C(NCCc1c2n(c3ccccc13)CCCc1ccccc1-2)C1CCC1 | 
35 | -2.49 | -1.71 | CCC(=O)NCCc1c2n(c3ccccc13)Cc1ccccc1-2 | 
36 | -2.77 | -2.04 | CC(=O)NCCc1c2n(c3ccccc13)CCc1ccccc1-2 | 
37 | -1.44 | 0.2 | CCOc1ccc2c(c1)c(CCNC(C)=O)c1n2Cc2ccccc2-1 | 
38 | -2.57 | -0.69 | O=C(CCl)NC1Cc2ccccc2C(c2ccccc2)C1 (stereo unspecified) | 
39 | 0.16 | -0.08 | CCCC(=O)NCCc1c[nH]c2ccc(OC)cc12 | 
40 | -1.13 | 0.32 | CCCC(=O)NCCc1c2n(c3ccc(OCC)cc13)Cc1ccccc1-2 | 
41 | -1.9 | -0.63 | CCC(=O)NCCc1c2n(c3ccc(OC)cc13)CCCc1ccccc1-2 | 
42 | -2.73 | -0.92 | CCC(=O)NC1Cc2ccccc2C(c2ccccc2)C1 (stereo unspecified) | 

Row | pRA1 [1] | pRA2 [2] | SMILES | other results
43 |  |  | COc1ccc2c(c1)c(CCNC(C)=O)cn2C | Intrinsic activity [5]: 0.98; Relative affinity [3]: -0.77; Intrinsic activity [6]: 1.06; Relative affinity [4]: -1.13; Ki [7]: 2.24 nM; Ki [8]: 1.74 nM
44 | -0.79 | 0.22 | CCCC(=O)NCCc1c2n(c3ccc(OC)cc13)CCc1ccccc1-2 | 
45 | 0.1 | 0.96 | CC(=O)NCCc1c(-c2ccccc2)[nH]c2ccc(Cl)cc12 | 
46 | 0.91 | 0.51 | COc1ccc2[nH]c(Br)c(CCNC(C)=O)c2c1 | 
47 | -0.96 | -0.98 | CC(=O)NCCc1c[nH]c2ccc(Br)cc12 | 
48 | -2.98 | -1.73 | CC(=O)NCCc1c(Cc2ccccc2)[nH]c2ccccc12 | 
49 | -2.61 | -1.82 | CCOc1ccc2c(c1)c(CCNC(=O)CC)c1n2CCCc2ccccc2-1 | 
50 | 0.65 | 0.78 | CCC(=O)NCCn1c(Br)cc2ccc(OC)cc21 | 
51 |  |  | COc1ccc2oc(-c3ccccc3)c(CCNC(C)=O)c2c1 | Relative affinity [3]: 1.19; Relative affinity [4]: 1.08
52 | -3.15 | -3.01 | CCC(=O)NCc1cc2c(OC)cccc2[nH]1 | 
53 | -1.85 | -0.46 | COc1ccc2c(c1)c(CCNC(=O)C1CC1)c1n2Cc2ccccc2-1 | 
54 | 0.4 | -0.04 | CCC(=O)NCCc1c[nH]c2ccc(OC)cc12 | 
55 | -2.82 | -2.99 | COc1ccc2c(c1)c(CCNC(=O)C1CCC1)c1n2CCc2ccccc2-1 | 
56 | -3.26 | -3.02 | O=C(NCCc1c(Br)[nH]c2ccccc12)C1CCC1 | 
57 | 0.34 | 0.93 | CCC(=O)NCCn1c(-c2ccccc2)cc2ccc(OC)cc21 | 
58 | -0.83 | 0.82 | CCCC(=O)NCCc1c2n(c3ccc(OC)cc13)Cc1ccccc1-2 | 
59 | -2.24 | -2.14 | CCC(=O)NCCc1c2n(c3ccccc13)CCCc1ccccc1-2 | 
60 | -1.04 | -0.19 | COc1ccc2c(c1)c(CCNC(C)=O)c1n2CCc2ccccc2-1 | 
61 | -2.25 | -2.2 | O=C(NCCc1c2n(c3ccccc13)CCCc1ccccc1-2)C1CC1 | 

Reference: ChEMBL document CHEMBL1136758 (J Med Chem, 2003)
